# Screening results deposited in PubChem by Sanford-Burnham Center for Chemical Genomics.
# GRIN3A LBD mod – modulates the human NR3A ligand-binding domain; NR3A LBD differential scanning fluorimetry, Tm shift; 0% = protein alone, 100% = glycine-bound protein; 340,000 tested, 2.5% active; Tm shift relative to glycine control, % at 25 µM;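 active = melting temperature shift of at least 10% of the positive control shift, at one fixed dose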
# MPTP block – blocks calcium-induced mitochondrial swelling; inhibition, % at 10 µM; AID 602449; isolated mouse mitochondria, Ca2+ swelling absorbance, 30 min; 360,000 tested, 1.4% active;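 active = inhibition of 50% or more, scaled per plate between neutral and stimulator controls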;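 note: 0% = DMSO wells given calcium and 100% = 1 mM EGTA wells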
# EBI2 block – antagonists of human EBI2 receptor; EBI2 beta-arrestin recruitment, luminescence, 7a,25-OHC stimulated; inhibition, % at 5 µM; 360,000 tested, 0.81% active; in the data active = inhibition above about 38%;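 note: enzyme fragment complementation signal reports receptor beta-arrestin coupling in cells; 0% = agonist plus DMSO wells and 100% = wells without agonist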
# Target sequence (P32249 whole entry, looked up, the tested form may be a part): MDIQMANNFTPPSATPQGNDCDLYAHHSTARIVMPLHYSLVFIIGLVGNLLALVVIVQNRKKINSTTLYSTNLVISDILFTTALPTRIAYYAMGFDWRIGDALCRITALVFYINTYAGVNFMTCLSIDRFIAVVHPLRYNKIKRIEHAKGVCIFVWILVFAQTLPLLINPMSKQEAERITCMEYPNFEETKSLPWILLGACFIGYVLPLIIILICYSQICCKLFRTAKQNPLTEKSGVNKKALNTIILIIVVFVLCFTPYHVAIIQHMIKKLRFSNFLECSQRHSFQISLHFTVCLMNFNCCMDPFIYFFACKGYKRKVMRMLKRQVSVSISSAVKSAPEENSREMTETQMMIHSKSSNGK
# SENP1 inh – inhibitors of human SENP1 SUMO protease catalytic domain | Q9P0U3 | recombinant SENP1 catalytic domain, CyPet-SUMO1-YPet FRET cleavage | inhibition, % at 10 µM | 360,000 tested, 0.21% active | AID 624204;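 active = inhibition at least 30% at 10 µM, raw YFP signal under a set limit, fluorescence ratio 0.5 to 1.5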;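 note: 0% = enzyme with DMSO and 100% = no enzyme wells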
# Target sequence (Q9P0U3 419-644 limits assumed): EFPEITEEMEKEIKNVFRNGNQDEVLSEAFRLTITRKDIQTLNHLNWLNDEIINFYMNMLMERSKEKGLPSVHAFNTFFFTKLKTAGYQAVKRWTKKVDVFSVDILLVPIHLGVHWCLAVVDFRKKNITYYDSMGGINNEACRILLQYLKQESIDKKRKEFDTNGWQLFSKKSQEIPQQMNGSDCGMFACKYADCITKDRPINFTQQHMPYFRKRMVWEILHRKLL
#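 Controls: no-enzyme wells low, DMSO-plus-enzyme wells high control. Test system: human recombinant His6-tagged SENP1 catalytic domain enzyme. Reagent: SFCypet-SUMO1-SFYpet FRET protein substrate, 25 nM final. Doses: one dose per compound, 10 µM, 0.5% DMSO. Detection: FRET, CFP and YFP emission. Timing: 50 min reaction at room temperature.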
# Starred values were filed as active, the others as inactive; x = not tested or not shown. In the library only some 4.4% were active in any assay of this set; here they are far more common.
SMILES,GRIN3A LBD mod,MPTP block,EBI2 block,SENP1 inh
COC(=O)/C(=N/Nc1ccccc1OC)N1CCCc2ccccc21,3.6,0.8,17.4,4.7
COc1cc2c(cc1OC)CN(Cc1ccc(OC)c(C)c1OC)CC2,-0.8,2.5,3.7,-8.9
COc1cc(NS(=O)(=O)c2ccc(F)cc2)c(C(=O)O)cc1OC,11.7*,0.6,5.1,-1.4
COc1ccc(C(=O)Nc2cccc([N+](=O)[O-])c2)cc1Br,21.7*,1.8,9.1,0.7
CC(CN1CCN(c2ccccc2)CC1)c1ccccc1 (stereo unspecified),1.4,-1.6,-13.5,1.6
CCCCCCn1c2c(c(=N)c3c1CCC3)CCC2,-2.0,3.7,-3.3,0.4
CCC(C)NC(=O)c1cc(S(=O)(=O)N2CCCCC2)c[nH]1 (stereo unspecified),-1.8,-1.6,-7.8,-0.1
COC(=O)c1nn(-c2ccccc2)c(Cl)c1/C=N/OCc1ccc(Cl)cc1Cl,12.4*,-4.7,15.6,2.6
CCNC(=S)N/N=C/c1ccc(OCC(=O)Nc2ccc(OC)cc2)c(OC)c1,-4.7,1.0,-18.0,0.1
COc1ccc(/C=C(\NC(=O)c2ccc(OC)c(OC)c2)C(=O)N2CCN(C)CC2)cc1,-0.7,-1.5,-7.5,0.6
CCOc1ccc(S(=O)(=O)NNC(=O)c2cc3ccccc3o2)cc1,-0.3,3.3,-3.0,0.8
CCOc1ccc2nc(SCC(=O)c3ccc(C)s3)sc2c1,-7.0,1.3,-6.9,3.0
COCCOc1cc(N2C(=O)CSCC2=O)c(Cl)cc1Cl,11.6*,-0.7,-2.9,1.7
Cc1ccsc1C(=O)NNC(=O)Nc1ccc(Cl)c(Cl)c1,-0.7,0.9,-8.3,1.0
O=C(NCCOc1ccccc1)C1CCC(=O)N(CCN2CCOCC2)C1 (stereo unspecified),-2.2,0.6,-4.4,-0.8
Oc1ccc(/C=N/Nc2nc(-c3cccnc3)nc3ccccc23)c(O)c1,16.3*,8.9,-1.2,-34.8
O=C(CN1C(=O)NC2(CCCC2)C1=O)N1CCN(S(=O)(=O)c2cccc(F)c2)CC1,15.9*,-1.5,-6.6,-0.4
CCOc1ccc(N/C=C/C(=O)c2ccccc2)c([N+](=O)[O-])c1,18.4*,2.5,7.9,8.1
O=C(Nc1ccccc1)c1cccc(S(=O)(=O)Nc2ccccn2)c1,15.9*,0.0,-5.2,1.1
Cc1cc(C)cc(N(CC(=O)NCc2ccc(F)cc2)C(=O)c2snc(C(N)=O)c2N)c1,11.4*,1.5,23.3,-25.9
O=C(/C(=N\Nc1ccccc1)Sc1nnnn1-c1ccccc1)c1ccccc1,-12.7,0.8,-6.2,4.8
CC(Cc1ccco1)NC(=O)c1ccc(C(F)(F)F)cc1 (stereo unspecified),-1.8,0.6,-2.0,0.2
O=C(NCCC1=CCCCC1)c1cc(COc2ccc(F)cc2Cl)on1,-6.9,1.9,6.6,0.4
Cn1c(Cc2cccs2)nnc1SC/C=C/c1ccccc1,1.5,-1.1,13.9,1.7
CCc1cc2c(=O)n(CC(C)C)cnc2s1,18.0*,-0.5,-2.8,1.2
SMILES,GRIN3A LBD mod,MPTP block,EBI2 block,SENP1 inh
CN1CCC(=NNC(=O)CSc2ccc(Cl)cc2)CC1,21.0*,-4.1,-4.2,2.5
C=CCOc1ccc(/C=C/C(=O)OCC(=O)NCCCc2ccccc2)cc1,15.5*,-0.6,-1.8,0.9
O=C(CN(C(=O)c1ccccc1)C(=O)c1ccccc1)OCc1ccccc1,4.0,-0.4,17.1,-1.7
COc1ccc(/C=N/Nc2nc(NCc3ccco3)nc(Nc3ccc(OC)cc3)n2)cc1,17.8*,-1.8,7.1,-0.7
N#CCC(=O)Nc1ccc(C(=O)OC(C(=O)Nc2cc(C(F)(F)F)ccc2Cl)c2ccccc2)cc1 (stereo unspecified),28.6*,0.6,17.5,-23.7
Cc1nc(Nc2nc3ccccc3o2)nc(C)c1C,-0.5,0.1,-9.7,0.0
CC(C)(C)OC(=O)CC[C@@H](C(=O)NCCCCCCCCCCC(=O)N1CCN(C(=O)OC(C)(C)C)CC1)n1cc(CCCCCNC(=O)OC(C)(C)C)nn1,0.6,1.0,-3.5,0.4
O=C(Nc1ccc(/C=C/c2nc3ccccc3o2)cc1)c1cccc(C(F)(F)F)c1,16.8*,-10.5,-7.6,-22.1
COc1ccc(C(=O)Nc2ccc(S(=O)(=O)N3CCCCC3)cc2)cc1,23.6*,-0.1,7.3,0.4
COc1nc(Nc2cccc(C)c2)nc(N2CCCCC2)n1,3.3,3.4,-14.0,2.2
Cc1ccccc1OCc1nnc(SCC(=O)Nc2ccc3nc(SCC(=O)Nc4ccccc4)sc3c2)n1C,16.9*,3.8,-9.2,-3.0
C[C@@H]1CN([C@@H](C)CO)C(=O)Cc2cc(NC(=O)Nc3ccc(F)cc3)ccc2O[C@@H]1CN(C)Cc1ccc(Cl)c(Cl)c1,18.4*,2.8,-1.1,-0.6
COc1ccccc1NC(=O)c1ccc(NC(=O)COC(=O)C2(C)CC2(Cl)Cl)cc1 (stereo unspecified),25.3*,2.6,-1.2,4.0
CN(Cc1ccccc1F)C(=O)c1ccccc1Sc1ccccc1C#N,1.5,-2.3,12.3,0.7
Cc1ccc(C)c(NC(=O)CN(C)C(=O)[C@@H](NC(=O)c2ccc(C(C)(C)C)cc2)C(C)C)c1,-0.1,3.5,8.3,1.5
c1ccc(-c2noc(-c3ccccc3-c3ccccc3)n2)cc1,13.1*,2.4,11.8,-0.6
O=C(Cc1ccccc1)Nc1ccc(NC(=O)c2ccc(Br)cc2)cc1,2.2,0.2,-11.4,-2.6
CC(Nc1nc2ncn(Cc3ccccc3)c2c(=O)[nH]1)C(=O)O (stereo unspecified),14.6*,-1.0,-3.0,-1.2
COc1ccc(C(=O)C(=NNc2ccccc2)c2ccc(OC)cc2)cc1,12.6*,2.4,24.5,0.2
COc1cccc(/C=C/C(=O)Nc2ccc(C(=O)Nc3cccc(S(N)(=O)=O)c3)cc2)c1OC,38.9*,1.1,-5.4,-0.8
CCOC(=O)N1CCN(C(=O)c2c(N)no[n+]2[O-])CC1,x,6.4,2.2,0.4
COc1ccc(CCC(=O)Nc2ccc(S(=O)(=O)N3CCOCC3)cc2)cc1,19.6*,0.1,-1.4,0.1
O=C(NCCN1CCCCC1)/C(=C/c1ccco1)NC(=O)c1ccccc1,-2.3,-0.8,-0.1,-1.6
COc1ccc(C2/C=C\CC(NC(=O)OCC3c4ccccc4-c4ccccc43)CC(=O)N2Cc2ccccc2F)cc1 (stereo unspecified),14.0*,-0.2,3.2,-1.6
COc1ccc(/C=C/C(=O)NC(=S)Nc2cc([N+](=O)[O-])ccc2O)cc1OC,19.1*,2.3,-7.0,1.5
SMILES,GRIN3A LBD mod,MPTP block,EBI2 block,SENP1 inh
COc1ccccc1Nc1ncc(C(=O)N2CCN(Cc3ccc(OC)c(OC)c3OC)CC2)c2ccccc12,0.1,-1.1,-9.8,-2.5
O=C(NC1CCCC1)C(c1ccccn1)N(C(=O)c1csnn1)c1ccccc1F (stereo unspecified),-1.7,1.1,-0.5,0.4
COCCCC1CCN(C(=O)c2cc(COc3cc(C)ccc3C)on2)CC1,4.1,-1.7,-4.0,-2.6
CN(C)S(=O)(=O)c1ccc(C(=O)NCc2nnc(SCC(=O)N3CCCC3)o2)cc1,-0.5,3.0,-6.8,-0.1
COC(=O)C(C(=O)N1CCN(C)CC1)C1CCCCCC1 (stereo unspecified),12.5*,2.2,-6.7,3.8
CCOc1ccccc1NC(=O)c1ccc(OCC(=O)N2CCOCC2)c(OC)c1,-1.1,0.0,-1.3,-2.0
